These results are taken from ChEMBL document CHEMBL1157043, “An eco-friendly synthesis and antimicrobial activities of dihydro-2H-benzo- and naphtho-1,3-oxazine derivatives” (Eur J Med Chem, 2010).

Molecules are shown by their SMILES. Converted amounts (≈) assume the structure as drawn. Bounds are passed on as bounds.

For one data set, the system named is Klebsiella pneumoniae. Kind of data set: Antimicrobial activity against Klebsiella pneumoniae after 24 hrs. Format: functional. Put shortly:
(§1)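 NCCLS microdilution in Mueller Hinton broth. Strains were grown 24 h on nutrient agar at 37 °C, suspended at about 1.0–2.0 × 10^7 cells/mL (McFarland-matched) in saline with 0.05% Tween 20, then diluted 100 µL into 10 mL medium. Compounds were taken from a 1 mg/mL DMSO stock as twofold dilutions, top final 50 µg/mL. Incubation was 35 °C in a moist, dark chamber, and MIC was read spectrophotometrically at 24 h.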

The test system of the next data set is Candida parapsilosis. Briefly: Antimicrobial activity against Candida parapsilosis ATCC 22019 after 24 hrs. Format: functional. The conditions noted are these: Lodderomyces parapsilosis, ATCC 22019, 24 h. Put shortly: (§2)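 Broth microdilution per NCCLS guidelines in MOPS-buffered RPMI 1640. Starting inoculum was 1-5 × 10^3 cfu/mL, and plates were incubated at 35 °C. MIC was read spectrophotometrically at 492 nm after 24–48 h for yeasts and 72–96 h for mycelial fungi.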

The next data set deals with Staphylococcus aureus. Kind of data set: Antimicrobial activity against Staphylococcus aureus after 24 hrs. In kind it is functional. Put shortly: as §1
In another data set the test system is Cryptococcus neoformans. Kind of data set: Antimicrobial activity against Cryptococcus neoformans after 24 hrs. Format: functional. Put shortly:
as §2

The nature of data set [1]: Cytotoxicity against mouse L929 cells assessed as viability at 12.5 to 25 ug/ml after 24 hrs by MTT assay. In kind it is cell-based. The settings on record: read-out: Activity. Put shortly: (§3)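 L929 mouse fibroblasts were grown in RPMI 1640 with 10% FBS at 37 °C under 5% CO2 and seeded at 1.0 × 10^5 cells/mL. At 80% confluence the medium was switched to serum-free RPMI, and cells were exposed 24 h to 0.09–25 µg/mL in twofold steps. After PBS washes, cells got 0.5 mg/mL MTT for 4 h at 37 °C, then DMSO for 30 min at room temperature. Viability was calculated as (A570−A630) relative to untreated cells.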
In general terms: Tetrazolium dyes change colour on reduction, which living cells bring about.

Data set [2] has as its system Trichophyton mentagrophytes. Kind of data set: Antimicrobial activity against Trichophyton mentagrophytes after 72 to 96 hrs.
For data set [3], the system named is L929. Briefly: Cytotoxicity against mouse L929 cells at 6.25 ug/ml after 24 hrs by MTT assay. The conditions noted are these: l929, 24 h. Format: cell-based. Put shortly: as §3
Another data set deals with Pseudomonas aeruginosa. Kind of data set: Antimicrobial activity against Pseudomonas aeruginosa after 24 hrs. In kind it is functional. Put shortly:
as §1

The test system of the next data set is Escherichia coli. Briefly: Antimicrobial activity against Escherichia coli after 24 hrs. Format: functional. Put shortly: as §1
For a further data set, the system named is Candida albicans. Briefly: Antimicrobial activity against Candida albicans after 24 hrs. Format: functional. Put shortly:
as §2

A further data set concerns Sporothrix schenckii. Briefly: Antimicrobial activity against Sporothrix schenckii after 24 hrs. Format: functional. Put shortly: as §2
Data set [4] relates to L929. Briefly: Cytotoxicity against mouse L929 cells assessed as change in morphology at 6.25 ug/ml after 24 hrs […]. In kind it is cell-based. The conditions noted are these: l929, 24 h. Put shortly: (§4)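 L929 fibroblasts (serum-free RPMI, 37 °C, 5% CO2) were exposed to compound for 24 h, then fixed and stained with Giemsa for 30 min at 37 °C. Excess stain was washed off with PBS, plates were air-dried, and cell morphology was examined under a phase contrast microscope against untreated controls.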

The test system of a further data set is Aspergillus fumigatus. Kind of data set: Antimicrobial activity against Aspergillus fumigatus after 72 to 96 hrs.
Data set [5] concerns L929. Kind of data set: Cytotoxicity against mouse L929 cells assessed as change in cellular morphology at 12.5 to 25 ug/ml after 24 hrs […]. The settings on record: l929, 24 h. In kind it is cell-based. Put shortly:
as §4

Broadly, the MIC is the least concentration at which growth counts as inhibited. Low values mean inhibition by little substance, high ones a need for much substance. Turning to `Clc1cc(Cl)c2c(c1)CN(CCN1COc3c(Cl)cc(Cl)cc3C1)CO2`, the MIC was 1.56 µg/mL (≈ 3.59 µM) in the data set with Klebsiella pneumoniae; 50 µg/mL (≈ 115 µM) against Candida parapsilosis; 0.39 µg/mL (≈ 0.898 µM) against Staphylococcus aureus; 25 µg/mL (≈ 57.6 µM) against Cryptococcus neoformans; 25 µg/mL (≈ 57.6 µM) in data set [2]; over 50 µg/mL in the data set with Pseudomonas aeruginosa. Moreover, the MIC in the data set on Escherichia coli is over 50 µg/mL; in the data set on Candida albicans it was 50 µg/mL (≈ 115 µM); in the data set with Sporothrix schenckii, over 50 µg/mL; in the data set with Aspergillus fumigatus, 50 µg/mL (≈ 115 µM). Besides, the viability at 24 h in data set [1] is over 90%. Also, the Activity result is on record as “Non-toxic” in the data set on L929 [3], “Non-toxic” with L929 [4] and “Toxic” in the data set on L929 [5].

As to `Clc1ccc2c(c1)CN(c1ccccc1Cl)CO2`, the MIC in the data set on Klebsiella pneumoniae was over 50 µg/mL; with Candida parapsilosis it was 25 µg/mL (≈ 89.2 µM); against Staphylococcus aureus it was 6.25 µg/mL (≈ 22.3 µM); in the data set on Cryptococcus neoformans it was 12.5 µg/mL (≈ 44.6 µM); in data set [2], 3.12 µg/mL (≈ 11.1 µM); in the data set with Pseudomonas aeruginosa, over 50 µg/mL. In addition, the MIC is over 50 µg/mL in the data set on Escherichia coli, 12.5 µg/mL (≈ 44.6 µM) in the data set on Candida albicans, 6.25 µg/mL (≈ 22.3 µM) against Sporothrix schenckii and 25 µg/mL (≈ 89.2 µM) against Aspergillus fumigatus. Also, the viability at 24 h in data set [1] was over 90%. In addition, the results for the Activity entry with L929 [3], in the data set with L929 [4] and in the data set on L929 [5] were “Non-toxic”, “Non-toxic” and “Toxic”, respectively.

Consider `Clc1ccccc1N1COc2c(Cl)ccc(Cl)c2C1`, for which the MIC against Klebsiella pneumoniae came to 6.25 µg/mL (≈ 19.9 µM); in the data set on Candida parapsilosis, 50 µg/mL (≈ 159 µM); against Staphylococcus aureus, 12.5 µg/mL (≈ 39.7 µM); in the data set on Cryptococcus neoformans, 50 µg/mL (≈ 159 µM); in data set [2], 12.5 µg/mL (≈ 39.7 µM); against Pseudomonas aeruginosa, 50 µg/mL (≈ 159 µM). In addition, the minimal inhibitory concentration (MIC) was over 50 µg/mL against Escherichia coli, over 50 µg/mL against Candida albicans, 12.5 µg/mL (≈ 39.7 µM) against Sporothrix schenckii and 50 µg/mL (≈ 159 µM) against Aspergillus fumigatus. Besides, in [1], the viability at 24 h was over 90%. For the same molecule, the results for the Activity entry with L929 [3], in the data set on L929 [4] and in the data set with L929 [5] were “Non-toxic”, “Non-toxic” and “Toxic”, respectively.

As to `Clc1ccc2c(c1)CN(c1ccccc1)CO2`, the MIC against Klebsiella pneumoniae is 50 µg/mL (≈ 203 µM); in the data set on Candida parapsilosis, 50 µg/mL (≈ 203 µM); with Staphylococcus aureus, 25 µg/mL (≈ 102 µM); with Cryptococcus neoformans, 50 µg/mL (≈ 203 µM); in [2], 12.5 µg/mL (≈ 50.9 µM); against Pseudomonas aeruginosa, over 50 µg/mL. For the same molecule, the minimum inhibitory concentration (MIC) with Escherichia coli was determined as 12.5 µg/mL (≈ 50.9 µM); against Candida albicans it was 50 µg/mL (≈ 203 µM); in the data set on Sporothrix schenckii it was 6.25 µg/mL (≈ 25.4 µM); in the data set on Aspergillus fumigatus, 25 µg/mL (≈ 102 µM).

`Brc1ccc(N2COc3ccc4ccccc4c3C2)cc1`: the MIC in the data set on Klebsiella pneumoniae was over 50 µg/mL; against Candida parapsilosis it was over 50 µg/mL; against Staphylococcus aureus, over 50 µg/mL; against Cryptococcus neoformans it was 50 µg/mL (≈ 147 µM); in data set [2] it was 50 µg/mL (≈ 147 µM); with Pseudomonas aeruginosa it was 50 µg/mL (≈ 147 µM). Also, the MIC is over 50 µg/mL with Escherichia coli, over 50 µg/mL with Candida albicans, 50 µg/mL (≈ 147 µM) with Sporothrix schenckii and over 50 µg/mL in the data set with Aspergillus fumigatus.

Take `Clc1ccc(Cl)c(N2COc3ccc4ccccc4c3C2)c1`: the minimal inhibitory concentration (MIC) is over 50 µg/mL against Klebsiella pneumoniae; over 50 µg/mL with Candida parapsilosis; over 50 µg/mL in the data set on Staphylococcus aureus; over 50 µg/mL with Cryptococcus neoformans; 50 µg/mL (≈ 151 µM) in data set [2]; over 50 µg/mL in the data set on Pseudomonas aeruginosa. Moreover, the MIC against Escherichia coli was 50 µg/mL (≈ 151 µM); against Candida albicans, over 50 µg/mL; in the data set with Sporothrix schenckii, over 50 µg/mL; in the data set on Aspergillus fumigatus, over 50 µg/mL.

Regarding `c1ccc2c(c1)CN(CCN1COc3ccccc3C1)CO2`, the MIC was over 50 µg/mL in the data set on Klebsiella pneumoniae; over 50 µg/mL in the data set on Candida parapsilosis; over 50 µg/mL in the data set with Staphylococcus aureus; 50 µg/mL (≈ 169 µM) with Cryptococcus neoformans; 25 µg/mL (≈ 84.4 µM) in data set [2]; over 50 µg/mL against Pseudomonas aeruginosa. Moreover, the MIC against Escherichia coli was over 50 µg/mL; in the data set with Candida albicans, over 50 µg/mL; in the data set with Sporothrix schenckii, 25 µg/mL (≈ 84.4 µM); in the data set with Aspergillus fumigatus, 50 µg/mL (≈ 169 µM).
